Source: PubChem (Sanford-Burnham Center for Chemical Genomics)
Most compounds without a hit are left out; they make up all but 1.9% or so of the library.
STEP inh = blocks human striatal-enriched tyrosine phosphatase | AID 588621 | P54829 | inhibition, % at 20 µM | 0.25% of 360,000 active | recombinant STEP, OMFP fluorogenic substrate, fluorescence;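 active means inhibition at 20 µM, scaled per plate between control wells, above about 37%, limit read from the data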
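material = STEP tyrosine phosphatase | reagent = fluorogenic phosphatase substrate OMFP at 25 µM final | doses = single compound dose of 20 µM, 1% DMSO final | schedule = 20 min reaction, room temperature, in the dark | measured by = fluorescence, 480/540 nm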
FAS-TE inh = inhibitors of human fatty acid synthase thioesterase domain. recombinant FAS-TE, OMFH fluorogenic substrate, fluorescence endpoint. inhibition, % at 15 µM. 0.67% of 360,000 active. AID 602261;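 active means compounds whose normalised, plate-corrected inhibition of enzyme fluorescence in the single-dose primary screen is 50% or more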
LMPTP inh = blocks human LMPTP phosphatase. recombinant LMPTP-A, OMFP fluorogenic substrate, fluorescence intensity. inhibition, % at 20 µM. 0.22% of 360,000 active;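 active means compounds that cut the enzyme signal by at least half of the control window in the single-dose screen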
Target sequence (P24666 whole entry, looked up): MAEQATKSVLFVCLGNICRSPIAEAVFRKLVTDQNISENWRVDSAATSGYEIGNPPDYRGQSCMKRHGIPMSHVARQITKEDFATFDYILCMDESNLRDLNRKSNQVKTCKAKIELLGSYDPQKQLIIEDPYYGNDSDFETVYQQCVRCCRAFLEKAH
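Assay system: LMPTP-A, protein tyrosine phosphatase of low molecular weight / Medium: pH 6.0 Bis-Tris buffer with DTT and Triton X-100 / Schedule: 50 min enzyme reaction at room temperature, protected from light / Measured by: endpoint fluorescence intensity from OMFP dephosphorylation / Read-out basis: % inhibition relative to no-enzyme and uninhibited control wells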
SUMO1 PPI mod = SUMO1-SIM interaction modulation; 0.33% of 360,000 active; SUMO1 binding to a labelled peptide, TR-FRET, 1 h; inhibition, % at 20 µM; AID 602429; in the data active means inhibition above about 37%
Target sequence (P63165 whole entry, looked up): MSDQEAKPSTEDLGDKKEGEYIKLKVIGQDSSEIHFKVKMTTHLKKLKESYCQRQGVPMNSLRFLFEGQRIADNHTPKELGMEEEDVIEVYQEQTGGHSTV
Scp1 inh = blocks human Scp-1 phosphatase activity | Q9GZU7 | Recombinant Scp1, phosphopeptide, malachite green phosphate absorbance | inhibition, % at 20 µM | 0.88% of 340,000 active | AID 493091;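 active means inhibition above about 50% at 20 µM, limit read from the data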
Target sequence (Q9GZU7 76-261 limits assumed): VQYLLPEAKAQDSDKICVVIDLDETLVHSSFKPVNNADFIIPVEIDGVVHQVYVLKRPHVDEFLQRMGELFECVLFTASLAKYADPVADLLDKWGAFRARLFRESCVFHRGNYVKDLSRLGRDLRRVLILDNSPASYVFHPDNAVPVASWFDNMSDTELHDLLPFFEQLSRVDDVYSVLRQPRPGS
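Assay system: SCP-1 catalytic fragment, aa 76-261 | Buffer or medium: Tris acetate buffer pH 5.5 with MgCl2 and Tween-20 | Compound: One concentration, 20 µM, with 1.0% DMSO | Also added: Phospho 17-mer peptide substrate | Signal: Absorbance at 630 nm | Incubation: 45 min enzyme reaction at room temperature | Measure: % inhibition of SCP-1 phosphate liberation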
Each line names hits and unclear results; the compound was inactive in the other large screens.

NC(Cc1ccc(F)cc1)c1csc(Nc2ncccn2)n1 (stereo not drawn)	none (no result: Scp1 inh)
Cc1nc2c(=O)n(C)c(=O)nc-2n(C)n1	STEP inh 79, LMPTP inh 73
CCOC(=O)[C@]1(C#N)[C@@H]2C=CC(C(C)=O)=CN2[C@@H](C(N)=O)[C@@H]1c1ccsc1	SUMO1 PPI mod 67
O=C1NCN(c2ccccc2)C12CCN(C(c1cccc3ccccc13)c1nnnn1C1CCCCC1)CC2 (stereo not drawn)	none (no result: Scp1 inh)
Cc1ccccc1-n1c(C)cc(/C=C2/C(=O)NC(=O)N(Cc3ccco3)C2=O)c1C	none
COc1ccc(OC)c(N2C(=O)NC(=O)/C(=C/c3ccc([N+](=O)[O-])s3)C2=O)c1	SUMO1 PPI mod 47
Cc1cc(/C=C2\C(=O)NC(=O)N(Cc3ccco3)C2=O)c(C)n1-c1ccc(O)cc1	none
C=Cc1cc(OC)c2c(c1)c(=O)oc1c2cc(OC)c2c(O)ccc(C3OC(C)C(O)C(C)(O)C3O)c21 (stereo not drawn)	SUMO1 PPI mod 48, Scp1 inh 81
O=c1[nH]c(=S)n(Cc2ccco2)c(O)c1C=NCc1cccs1	LMPTP inh 65
COc1ccc2c(c1)C13CCN4CC5=CCOC6CC(=O)N2C1C6C5CC43 (stereo not drawn)	none (no result: Scp1 inh)
COc1ccc(-c2nc3ccccc3c(=O)n2-c2ccc(OC)cc2)cc1	none
COc1ccc(Cn2c(N)c(C(=O)NCc3ccco3)c3nc4ccccc4nc32)cc1OC	SUMO1 PPI mod 36
CCCC1(CC(C)CC)C(=O)NC(=O)NC1=O (stereo not drawn)	none (no result: Scp1 inh)
COc1cc(/C=C2\C(=O)NC(=O)N(c3ccccc3)C2=O)c([N+](=O)[O-])cc1OC	none
Cc1cc(S(=O)(=O)NC(C)C)ccc1OCC(=O)N1CCN(Cc2ccc3c(c2)OCO3)CC1	none
COc1ccc2c(c1)NP(=S)(c1ccccc1)N2C (stereo not drawn)	none
CSCCC(c1nnnn1Cc1ccccc1)N1CCC2(CC1)C(=O)NCN2c1ccccc1 (stereo not drawn)	none (no result: Scp1 inh)
CCn1nc(-c2ccccc2)nc2c(=O)n(C)c(=O)nc1-2	none
Cc1c(CCC(=O)N2C[C@H]3C[C@@H](C2)c2cccc(=O)n2C3)c(=O)oc2c(C)c(O)ccc12	none (no result: Scp1 inh)
CC(C)CNC(=O)c1c(N)n(Cc2ccc3c(c2)OCO3)c2nc3ccccc3nc12	SUMO1 PPI mod 46
O=C(Nc1cc(Cl)cc(Cl)c1)N1Cc2ccccc2-n2nncc2C1	none (no result: Scp1 inh)
Cc1cc(/C=C2\C(=O)NC(=O)N(c3ccc(Cl)cc3)C2=O)c(C)n1-c1sc2c(c1C#N)CCCC2	SUMO1 PPI mod 49
COc1ccc(P2(=O)Nc3ccccc3N2)cc1	Scp1 inh 55
COc1ccc(-c2cc(-c3ccccc3)[n+](C)c(-c3ccccc3)c2)cc1	none
CN1CCC(n2nccc2N)CC1	SUMO1 PPI mod 43
CN1C(=O)/C(=C/C=C/c2ccco2)C(=O)NC1=S	SUMO1 PPI mod 54, Scp1 inh 98
COc1ccc(OC)c(N2C(=O)/C(=C/c3ccco3)C(=O)NC2=S)c1	Scp1 inh 89 (no result: STEP inh, FAS-TE inh, LMPTP inh, SUMO1 PPI mod)
Cc1nc2ccccn2c1P(=S)(c1ccccc1)c1ccccc1	none (no result: Scp1 inh)
CC(C)OC(=O)c1c(N)n(Cc2ccco2)c2nc3ccccc3nc12	none
O=C1NC(=S)NC(=O)C1Cc1ccccc1O	none
CCOC(=O)C1CCN(/C=C2/C(=O)NC(=O)N(Cc3ccco3)C2=O)CC1	Scp1 inh 66
N#CC(C#N)=NNc1ccc(S(N)(=O)=O)cc1	LMPTP inh 57
COc1ccc(N2C(=O)/C(=C/c3ccc(C)o3)C(=O)NC2=S)cc1	none
O=C1NC(=O)C(=Cc2ccco2)C(=O)N1	STEP inh 50
O=C(O)C1C(C(=O)O)C2(Cl)C(Cl)=C(Cl)C1(Cl)C2(Cl)Cl (stereo not drawn)	LMPTP inh 65
COCCOC(=O)c1c(N)n(Cc2ccco2)c2nc3ccccc3nc12	SUMO1 PPI mod 49
CC(C)(C)n1nnnc1C(c1ccccc1)N1CCC2(CC1)C(=O)NCN2c1ccccc1 (stereo not drawn)	none (no result: Scp1 inh)
O=c1c2ccccc2[se]n1-c1ccccc1	Scp1 inh 101
Cc1cc(/C=C2\C(=O)NC(=O)N(Cc3ccco3)C2=O)c(C)n1-c1ccc(C(=O)O)cc1	Scp1 inh 61
Cc1ccc(N2C(=O)NC(=O)/C(=C\c3cc(C)n(-c4cc(C(=O)O)cc(C(=O)O)c4)c3C)C2=O)cc1	Scp1 inh 51
Cc1ccc(N2C(=O)NC(=O)/C(=C\c3cc(C)n(-c4ccc(C(=O)O)cc4)c3C)C2=O)cc1	none
CN(C)C1C(=O)C(C(N)=O)=C(O)C2(O)C(=O)C3=C(O)c4c(O)cccc4C(C)(O)C3C(O)C12 (stereo not drawn)	LMPTP inh 52
CO[C@H]1C=CCCC=CC(=O)O[C@H]([C@H](C)C(=O)CCCC2CC(=O)NC(=O)C2)C(C)=C[C@@H](C)[C@@H]1O	none (no result: STEP inh, Scp1 inh)
CC12Nc3ccccc3C(=O)N1Cc1cnnn1-c1ccccc12 (stereo not drawn)	none (no result: STEP inh, Scp1 inh)
COc1ccc(-c2nc3ccccc3c(=O)n2-c2nccs2)cc1	SUMO1 PPI mod 42
O=C(O)CCC(=O)NCCC1=c2ccccc2=N/C1=C\c1c(O)n(Cc2ccc(F)cc2)c(=S)[nH]c1=O	Scp1 inh 92
O=C1NC(=O)N(c2ccccc2)C(=O)/C1=C/C=C/c1ccco1	none
O=C1NC(=O)C(=Cc2ccc(-c3ccc(F)cc3O)o2)C(=O)N1	Scp1 inh 95
C=CCOC(=O)C1C(C(=O)O)C2(Cl)C(Cl)=C(Cl)C1(Cl)C2(Cl)Cl (stereo not drawn)	none
CC1Oc2cc3c(-c4c(O)cc(O)c5c(O)c6c(cc45)OC(C)C(C)C6=O)c(O)cc(O)c3c(O)c2C(=O)C1C (stereo not drawn)	SUMO1 PPI mod 43
C[n+]1c(-c2ccccc2)cc(CCCCc2cc(-c3ccccc3)[n+](C)c(-c3ccccc3)c2)cc1-c1ccccc1	LMPTP inh 50
CC(=O)OC1CC2OC3C=C(C)CCC3(C)C1(C)C21CO1 (stereo not drawn)	none (no result: Scp1 inh)
O=C1NC(=O)N(Cc2ccco2)C(=O)/C1=C/C=C/c1ccco1	STEP inh 40, SUMO1 PPI mod 92, Scp1 inh 81
CCC(C)(O)C(=O)OC1C(=O)OC2CC3C(C)=CC(O)C(O)C3(C)C3C4(O)OCC23C1C(C)C4O (stereo not drawn)	none (no result: Scp1 inh)
CC(C)NS(=O)(=O)c1ccc(OCC(=O)N2CCN(Cc3ccc4c(c3)OCO4)CC2)c(Cl)c1	FAS-TE inh 50
Cc1ccc2c(c1)Oc1ccccc1N=C2	none (no result: Scp1 inh)
Clc1ccc(C(c2ccc(Cl)cc2)n2cc[n+](CC(OCc3ccc(Cl)cc3Cl)c3ccc(Cl)cc3Cl)c2)cc1 (stereo not drawn)	SUMO1 PPI mod 80
Cc1ccc(CN2Cc3ccc(Br)cc3-n3nncc3C2)cc1	none (no result: Scp1 inh)
